# Experimental data from ChEMBL document CHEMBL1124344, “5-Piperazinylalkyl-2(3H)-oxazolones with neuroleptic activity” (J Med Chem, 1989).
# Legend:
# Mus musculus [1] = experiment: Antagonistic activity against amphetamine-induced Hypermobility in mice, by administering perorally at a dose of 70 mg/kg; type: functional; settings: route oral
# Outline: (§1)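 Male mice in groups of five, fasted overnight, given oral drug in arabic gum suspension (10 mL/kg) 1 or 5 h ahead. Amphetamine 4 mg/kg ip given 30 min after drug. Ten minutes later locomotion is recorded for 15 min in a photocell actophotometer. ED50 is 50% reduction versus control hypermotility, by probit analysis. Parenthetical entries give the maximal dose and percent activity.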
# Rattus norvegicus [2] = experiment: Antagonistic activity against apomorphine-induced stereotypy in rats, by administering perorally at a dose of 70 mg/kg; type: functional; settings: route oral
# Outline: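 Male rats fasted overnight and given oral doses in arabic gum suspension (10 mL/kg) 1 h, or 1 and 5 h, before challenge. Apomorphine 3 mg/kg iv, with stereotypy observed 20 min later. ED50 is the dose inhibiting stereotypy in 50% of rats, per Janssen's method. Parenthetical entries give the maximal dose and percent activity.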
# Rattus norvegicus [3] = experiment: Activity to evoke catalepsy in rats, by administering perorally at a dose of 70 mg/kg; type: functional; settings: route oral
# Outline: (§2)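 Rats fasted overnight and given oral doses in arabic gum suspension (10 mL/kg), 1 h before screening or 1 and 5 h before profile testing. Forelegs placed on a horizontal bar 7 cm high, three times at 5-min intervals. Immobility of at least 15 s counts as catalepsy. ED50 is the dose giving catalepsy in 50% of rats, by probit analysis. Parenthetical entries give the maximal dose and percent activity.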
# Mus musculus [4] = experiment: Inhibition of spontaneous motor activity in mice, by administering perorally at a dose of 70 mg/kg; type: functional; settings: route oral
# Outline: (§3)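 Mice fasted overnight, then dosed orally with compound (weighed as base) suspended in arabic gum, 10 mL/kg, with vehicle controls; 1 h pretreatment for screening tests, 1 or 5 h for others. Groups of five; locomotor activity counted 10 min in photocell activity cage, at least two groups per dose. ED50 = dose giving 50% inhibition versus controls, by probit analysis.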
# [5] = Lethal dose in mice (LD50) following i.p. dosing; type: toxicity, organism-based; settings: mouse, in vivo, ip
# Outline: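 Acute toxicity tested in mice by the intraperitoneal route. LD50 is the dose killing 50% of treated mice, computed by Finney probit analysis; values are approximate.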
# Mus musculus [6] = experiment: Activity of inclined screen in mouse, after 5 hour of peroral administration in mouse; type: functional
# Outline: (§4)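 Male mice placed for 1 h on a wire screen inclined 60°, just after oral dosing and 4 h later; ataxic or relaxed mice slide off. Fasted overnight, 10 per dose, vehicle controls. Compounds weighed as bases, suspended in arabic gum, 10 mL/kg orally; ED50 by Finney probit analysis.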
# Mus musculus [7] = experiment: Suppression of aggressive behavior, after 1 hour of peroral administration in mouse; type: functional; settings: po
# Outline: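 Male mice made aggressive by isolation in individual black cages for about 1 month plus weekly testosterone cyclopentylpropionate 250 mg/kg sc; pairs preselected for attack on a nonisolated male within 15 min. Oral dosing (arabic gum, 10 mL/kg) 1 or 5 h before test, overnight fast. ED50 = dose suppressing aggression in 50% of animals, probit analysis.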
# Mus musculus [8] = experiment: Contractile activity in skeletal muscles, after 1 hour of peroral administration in mouse; type: functional; settings: Muscle tissue, po
# Outline: (§5)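 Male mice were placed for 1 h on a 60° inclined wire screen just after dosing and 4 h later. In a second test, trained mice hung by the forepaws from a horizontal 1.8 mm wire 15 cm up; normal mice touch it with a hind paw within 2 s and stay ≥1 min. ED50 is the dose making 50% fall. Dosing was oral in gum arabic suspension at 10 mL/kg after an overnight fast.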
# Rattus norvegicus [9] = experiment: Antagonistic activity against apomorphine-induced stereotypy, after 5 hour of peroral administration in rats at a dose of 80 mg/kg; settings: po, read-out: Inhibition
# Mus musculus [10] = experiment: Potentiation against pentobarbital-induced sleeping, after 1 hour of peroral administration in mouse; type: functional; settings: po
# Outline: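 Female mice fasted overnight, dosed orally 1 or 5 h beforehand as arabic gum suspension, 10 mL/kg, with vehicle controls. Subhypnotic pentobarbital 10 mg/kg iv; 3 min later placed on back, effect scored as complete loss of righting reflex for at least 15 s. ED50 = dose producing this in 50% of mice, probit analysis.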
# Mus musculus [11] = experiment: Suppression of aggressive behavior, after 5 hour of peroral administration in mouse at a dose of 10 mg/kg; type: functional; settings: route oral
# Outline: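 Male mice made aggressive by about 1 month of isolation in individual black cages plus weekly testosterone cyclopentylpropionate 250 mg/kg sc. Pairs preselected for aggressiveness shortly before oral dosing 1 or 5 h beforehand; attack on a nonisolated male within 15 min scored. ED50 is the dose suppressing aggression in 50% of animals.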
# Mus musculus [12] = experiment: Effect on skeletal muscle tone, after 1 hour of peroral administration in mouse; type: functional; settings: Muscle tissue, po
# Outline: (§6)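 Male mice suspended by forepaws from a 1.8-mm wire stretched 15 cm above a plane. Trained normal mice touch the wire with a hind paw within 2 s (traction) and hang at least 1 min (suspension). Oral dosing 1 or 5 h before. ED50 is the dose making 50% of mice fall without traction and suspension.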
# Rattus norvegicus [13] = experiment: Inhibition against conditioned avoidance response, after 1 hour of peroral administration in rats; type: functional; settings: po
# Outline: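 Male rats were trained in a shuttle box to avoid grid-floor shock by crossing compartments during a warning period. Dosing was oral as a gum arabic suspension at 10 mL/kg after an overnight fast. Percent inhibition was computed against a pretraining test. ED50 is the dose giving 50% inhibition.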
# Rattus norvegicus [14] = experiment: Body weight gain, after 1 hour of peroral administration in rats; type: functional; settings: po
# Outline: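 Female rats (250–280 g), individually caged, on 22-h food deprivation with pellets 10–12 a.m.; weighed before and after eating. After 30–40 days training, oral drug given 1 h before the 2-h feeding. Weight gain expressed as percent of the two preceding control days; ED50 is the dose giving 50% reduction.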
# Mus musculus [15] = experiment: Inhibition of spontaneous motor activity, after 1 hour of peroral administration in mouse; type: functional; settings: po; outline: as §3
# Mus musculus [16] = experiment: Inhibition of spontaneous motor activity in mouse, by administering perorally; type: functional; settings: po; outline: as §3
# Mus musculus [17] = experiment: Inhibitory activity against tremorine-induced salivation, after 1 hour of peroral administration in mouse; type: functional; settings: po
# Outline: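 Male mice fasted overnight, dosed orally with arabic gum suspension (10 mL/kg) 1 or 5 h before test, vehicle controls included. Tremorine 20 mg/kg ip given 1 h after compounds; central (tremor) and peripheral (salivation) parasympathetic signs recorded. ED50 = dose protecting 50% of animals, by probit analysis.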
# Rattus norvegicus [18] = experiment: Activity to evoke catalepsy, after 1 hour of peroral administration in rats; type: functional; settings: po; outline: as §2
# Mus musculus [19] = experiment: Effect on skeletal muscle tone, after 5 hour of peroral administration in mouse; type: functional; settings: Muscle tissue, po; outline: as §5
# Mus musculus [20] = experiment: Inhibition of spontaneous motor activity, after 5 hour of peroral administration in mouse; type: functional; settings: po; outline: as §3
# Mus musculus [21] = experiment: Inhibitory activity against tremorine-induced tremors, after 1 hour of peroral administration in mouse; type: functional; settings: po
# Outline: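 Male mice given oral drug, then tremorine 20 mg/kg ip 1 h later; central tremor and peripheral salivation recorded. ED50 is the dose protecting 50% of animals from tremorine effects, by probit analysis.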
# Mus musculus [22] = experiment: Inhibition against apomorphine-induced climbing, after 1 hour of peroral administration in mouse; type: functional; settings: po
# Outline: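 Mice were dosed orally (gum arabic suspension, 10 mL/kg, fasted), then given apomorphine 1 mg/kg sc and placed in cylindrical cages with vertical metal bars. Climbing was scored 0 for four paws on the floor, 1 for forefeet on the wall, 2 for four paws on the wall. ED50 is the dose halving the control score.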
# Mus musculus [23] = experiment: Antagonistic activity against amphetamine-induced hypermotility, after 5 hour of peroral administration in mouse; type: functional; settings: po; outline: as §1
# Mus musculus [24] = experiment: Antagonistic activity against amphetamine-induced Hypermobility in mouse by administering perorally; type: functional; settings: po; outline: as §1
# Rattus norvegicus [25] = experiment: Antagonistic activity against amphetamine-induced stereotypy, after 5 hour of peroral administration in rats at a dose of 20 mg/kg; settings: po, read-out: Inhibition
# Rattus norvegicus [26] = experiment: Antagonistic activity against apomorphine-induced stereotypy, after 1 hour of peroral administration in rats at a dose of 80 mg/kg; settings: po, read-out: Inhibition
# Mus musculus [27] = experiment: Contractile activity in skeletal muscles, after 5 hour of peroral administration in mouse at a dose of 40 mg/kg; type: functional; settings: Muscle tissue, route oral; outline: as §6
# Rattus norvegicus [28] = experiment: Antagonistic activity against apomorphine-induced stereotypy in rats, by administering perorally at a dose of 80 mg/kg; settings: po, read-out: Inhibition
# Rattus norvegicus [29] = experiment: Inhibition against conditioned avoidance response, after 5 hour of peroral administration in rats at a dose of 20 mg/kg; settings: po, read-out: Inhibition
# Mus musculus [30] = experiment: Anticonvulsant activity against tryptamine-induced convulsions, after 5 hour of peroral administration in mouse at a dose of 40 mg/kg; type: functional; settings: route oral
# Outline: (§7)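 Male mice dosed orally (arabic gum, 10 mL/kg) 1 or 5 h before challenge with tryptamine 100 mg/kg iv, pentylenetetrazol 110 mg/kg ip, or maximal electroshock. Protection means no bilateral forepaw clonic seizures and head twitches (tryptamine) or no tonic hind-limb extension (others). ED50 protects 50% of mice.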
# Mus musculus [31] = experiment: Antagonistic activity against amphetamine-induced hypermotility, after 1 hour of peroral administration in mouse; type: functional; settings: po; outline: as §1
# Mus musculus [32] = experiment: Activity of inclined screen in mouse, after 1 hour of peroral administration in mouse; type: functional; outline: as §4
# Mus musculus [33] = experiment: Anticonvulsant activity against tryptamine-induced convulsions, after 1 hour of peroral administration in mouse; type: functional; settings: po
# Outline: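 Compounds were dosed as bases suspended in arabic gum at 10 mL/kg orally, after an overnight fast, with vehicle controls. Protection meant no bilateral forepaw clonic seizures or head twitches (tryptamine), or no tonic hind-limb extension (the other two). ED50 is the dose protecting 50%, by probit analysis.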
# Mus musculus [34] = experiment: Inhibitory activity against tremorine-induced tremors, after 5 hour of peroral administration in mouse; type: functional; settings: po
# Rattus norvegicus [35] = species: Rattus norvegicus; experiment: animal or person; settings: po, read-out: Inhibition
# Mus musculus [36] = experiment: Anticonvulsant activity against pentylenetetrazole-induced convulsions, after 1 hour of peroral administration in mouse at a dose of 40 mg/kg; type: functional; settings: route oral; outline: as §7
# Rattus norvegicus [37] = experiment: Antagonistic activity against amphetamine-induced stereotypy, after 1 hour of peroral administration in rats at a dose of 20 mg/kg; settings: po, read-out: Inhibition
# Mus musculus [38] = experiment: Anticonvulsant activity against pentylenetetrazole-induced convulsions, after 5 hour of peroral administration in mouse at a dose of 40 mg/kg; type: functional; settings: route oral; outline: as §7
# Mus musculus [39] = experiment: Anticonvulsant activity against electroshock-induced convulsions, after 1 hour of peroral administration in mouse at a dose of 26 mg/kg; type: functional; settings: route oral; outline: as §7
compound,measurement,setting,value
CSc1ccc(-c2nc(O)oc2CCN2CCN(c3ccccc3)CC2)cc1,inhibition in vivo at 70 mg/kg,Mus musculus [1],0%
same,inhibition in vivo at 70 mg/kg,Rattus norvegicus [2],0%
same,inhibition in vivo at 70 mg/kg,Rattus norvegicus [3],0%
same,inhibition in vivo at 70 mg/kg,Mus musculus [4],47%
same,LD50,[5],250 mg/kg
CN1CCN(C2=Nc3cc(Cl)ccc3Nc3ccccc32)CC1 [CLOZAPINE],ED50,Mus musculus [6],18.8 mg/kg
same,ED50,Mus musculus [7],3.5 mg/kg
same,ED50,Mus musculus [8],40 mg/kg
same,inhibition in vivo at 80 mg/kg,Rattus norvegicus [9],0%
same,ED50,Mus musculus [10],6.6 mg/kg
same,inhibition in vivo at 10 mg/kg,Mus musculus [11],0%
same,ED50,Mus musculus [12],9.2 mg/kg
same,ED50,Rattus norvegicus [13],8.6 mg/kg
same,ED50,Rattus norvegicus [14],8 mg/kg
same,ED50,Mus musculus [15],4.2 mg/kg
same,ED50,Mus musculus [16],4.2 mg/kg
same,ED50,Mus musculus [17],6.9 mg/kg
same,ED50,Rattus norvegicus [18],34 mg/kg
same,ED50,Mus musculus [19],30 mg/kg
same,ED50,Mus musculus [20],23 mg/kg
same,ED50,Mus musculus [21],30 mg/kg
same,ED50,Mus musculus [22],12 mg/kg
same,ED50,Mus musculus [23],20.1 mg/kg
same,ED50,Mus musculus [24],4.5 mg/kg
same,inhibition in vivo at 20 mg/kg,Rattus norvegicus [25],0%
same,inhibition in vivo at 80 mg/kg,Rattus norvegicus [26],30%
same,inhibition in vivo at 40 mg/kg,Mus musculus [27],10%
same,inhibition in vivo at 80 mg/kg,Rattus norvegicus [28],30%
same,inhibition in vivo at 20 mg/kg,Rattus norvegicus [29],0%
same,inhibition in vivo at 40 mg/kg,Mus musculus [30],0%
same,ED50,Mus musculus [31],4.5 mg/kg
same,ED50,Mus musculus [32],9.3 mg/kg
same,ED50,Mus musculus [33],10.3 mg/kg
same,ED50,Mus musculus [34],30 mg/kg
same,inhibition in vivo at 26 mg/kg,Rattus norvegicus [35],37%
same,inhibition in vivo at 40 mg/kg,Mus musculus [36],0%
same,inhibition in vivo at 20 mg/kg,Rattus norvegicus [37],20%
same,LD50,[5],100 mg/kg
same,inhibition in vivo at 40 mg/kg,Mus musculus [38],0%
same,inhibition in vivo at 26 mg/kg,Mus musculus [39],37%
